Assay outcomes (PubChem BioAssay)
ABCB1 block: inhibitors of human ABCB1 transporter, ABCG2 counter-screen | P08183 | CCRF-Adr cells, JC-1 efflux, flow cytometry | inhibition, % at 6.6 µM | hit rate 0.067% among 190,000; in the data active = inhibition above about 40%;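 note: 0% = vehicle and 100% = reference inhibitor; higher value means more JC-1 retained so stronger ABCB1 efflux block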
MEKK3 PB1 HTS: raises or lowers MEK5 binding to the human MEKK3 PB1 domain; binding response (% of control), % at 10 µM; Q99759; AID 1529; bead-based flow cytometry, Alexa488-MEK5 binding to MEKK3; actives lie on both sides; 0 = blocked by unlabeled MEK5, 100 = vehicle; hit rate 1.4% among 290,000;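 active = binding response more than 3 SD above or below the average of its plate-row segment, actives on both sides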;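 note: Alexa488 bead fluorescence after subtracting the streptavidin-only scavenger bead signal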
MEKK2mut PB1 HTS: signal of MEK5 binding to mutant human MEKK2 PB1 domain | hit rate 0.35% among 290,000 | bead flow cytometry, Alexa488-MEK5 binding to MEKK2 mutant | percent response, % at 10 µM; in the data active = percent response above about 24%, passing the limit was not always enough
MEKK2 WT-MEK5: raises or lowers MEK5 binding to wildtype human MEKK2 PB1 domain | AID 1531 | binding response (% of control), % at 10 µM | Q9Y2U5 | bead flow cytometry, Alexa488-MEK5 binding to MEKK2 WT; actives lie on both sides | hit rate 1.1% among 290,000; in the data active = binding response below about 67% or above about 130%
Efflux pump inh: antifungal efflux pump inhibition, Nile Red retention; S. cerevisiae Candida pump triplex; inhibition, % at 10 µM; hit rate 0.44% among 330,000;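 active = plate passing quality check with inhibition over a set limit, or well fluorescence over plate mean plus 4 SD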;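 note: Nile Red retained in pooled yeast measured as flow cytometry median fluorescence; 0% = buffer negative control and 100% = Enniatin B positive control; higher means more Nile Red kept so more efflux inhibition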
ABCG2 block: blocks JC-1 efflux by human ABCG2 transporter. Q9UNQ0. IgMXP3 cells, flow cytometry. inhibition, % at 6.6 µM. hit rate 0.1% among 190,000. AID 1325;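 active = inhibition above 80%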;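 note: 0% = DMSO and 100% = nicardipine control wells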
Target sequence (Q9UNQ0 whole entry, looked up): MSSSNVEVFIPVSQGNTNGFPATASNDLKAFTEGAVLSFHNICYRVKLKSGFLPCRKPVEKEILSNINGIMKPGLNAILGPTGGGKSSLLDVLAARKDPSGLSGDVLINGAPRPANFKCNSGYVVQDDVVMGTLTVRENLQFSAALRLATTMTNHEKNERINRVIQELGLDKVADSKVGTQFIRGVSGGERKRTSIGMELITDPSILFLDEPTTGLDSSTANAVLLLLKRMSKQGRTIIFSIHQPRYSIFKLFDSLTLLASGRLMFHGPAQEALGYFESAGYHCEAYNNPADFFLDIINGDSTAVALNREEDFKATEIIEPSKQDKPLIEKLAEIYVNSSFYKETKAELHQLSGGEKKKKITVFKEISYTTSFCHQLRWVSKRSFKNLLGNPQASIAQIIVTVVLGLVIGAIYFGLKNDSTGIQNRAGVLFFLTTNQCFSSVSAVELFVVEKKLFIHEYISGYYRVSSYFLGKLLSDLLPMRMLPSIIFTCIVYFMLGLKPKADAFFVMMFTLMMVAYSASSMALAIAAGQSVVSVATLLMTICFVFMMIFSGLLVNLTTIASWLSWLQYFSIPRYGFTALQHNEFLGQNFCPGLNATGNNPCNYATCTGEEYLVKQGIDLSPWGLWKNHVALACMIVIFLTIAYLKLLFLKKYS
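Read-out basis: Efflux inhibition in percent versus controls | Test system: ABCG2 IgMXP3 and barcoded ABCB1 CCRF-Adr cell mix | Quantity: 3 million cells/mL in well | Schedule: 10 min at 25 °C | Control set: Nicardipine as high control, DMSO as low control | Reagent: JC-1 as fluorescent efflux pump substrate | Signal: Flow cytometry of retained JC-1 fluorescence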
MEKK2wt confirm: raises or lowers MEK5 binding to wildtype human MEKK2, retest. shares compounds with MEKK3 PB1 HTS. bead flow cytometry, Alexa488-MEK5 binding to MEKK2 WT; actives lie on both sides. binding response (% of control), % at 10 µM. hit rate 2.4% among 5,900. AID 1892; in the data active = binding response below about 16% or above about 210%; inactive = in between
MEKK2mut confirm: signal of MEK5 binding to mutant human MEKK2, retest. percent response, % at 10 µM. shares compounds with MEKK3 PB1 HTS. hit rate 2% among 5,900. bead flow cytometry, Alexa488-MEK5 binding to MEKK2 mutant; in the data active = percent response mostly above about 71%, no sharp cut-off; inactive = mostly below about 38%;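 note: higher means compound restores mutant binding toward wildtype level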
MEKK3-MEK5 inh: confirmation of inhibitors of MEK5 binding to human MEKK3; shares compounds with MEKK3 PB1 HTS; bead flow cytometry, Alexa488-MEK5 binding to MEKK3; hits give low values; binding response (% of control), % at 10 µM; hit rate 1.8% among 5,900; AID 1894;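 active = binding response below 72% of control, or above a set upper limit, though filed actives all read lower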;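 note: 100% = DMSO only wells and 0% = binding blocked by excess unlabeled MEK5; lower values mean stronger disruption of MEK5 binding to MEKK3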
* = called active by the depositor; [ ] = remark or other dose. Sampled rows, rich in hits. Any-hit rate of the full collection: about 2.5%.

Results for CCOC(=O)C1=C(N)OC2=C(C(=O)CC(C)(C)C2)C1c1ccc(C)s1 (stereo not drawn) ?
ABCB1 block: 1; MEKK3 PB1 HTS: 110; MEKK2mut PB1 HTS: 0; MEKK2 WT-MEK5: 105; Efflux pump inh: 0; ABCG2 block: 2

Results for CC1CCC2(CC1)NC(=O)N(CC(=O)c1cn(CCC#N)c3ccccc13)C2=O (stereo not drawn) ?
MEKK3 PB1 HTS: 109; MEKK2mut PB1 HTS: 4; MEKK2 WT-MEK5: 110; Efflux pump inh: 0

What do the screens show for `CCC/C=C1/CCCOC(C(=O)NCCNCCO)(C(F)(F)F)C1` (stereo not drawn)?
MEKK3 PB1 HTS: 71*[inhibitor]; MEKK2mut PB1 HTS: -7; MEKK2 WT-MEK5: 81; Efflux pump inh: 0; MEKK2wt confirm: 97; MEKK2mut confirm: 3; MEKK3-MEK5 inh: 97

Results for Cc1cc(C)c(S(=O)(=O)N2CCCC(C(=O)NCc3ccncc3)C2)c(C)c1 (stereo not drawn) ?
MEKK3 PB1 HTS: 101; MEKK2mut PB1 HTS: -2; MEKK2 WT-MEK5: 102; Efflux pump inh: 0

Results for COc1cccc(N2C(=O)Nc3ccccc3C2(O)C(=O)NCc2ccc3c(c2)OCO3)c1 (stereo not drawn) ?
ABCB1 block: 0; MEKK3 PB1 HTS: 123*; MEKK2mut PB1 HTS: 10; MEKK2 WT-MEK5: 127; Efflux pump inh: 0; ABCG2 block: 1; MEKK2wt confirm: 105; MEKK2mut confirm: 1; MEKK3-MEK5 inh: 102

Results for CSc1ccc2c(c1)N(CCC1CCCCN1C)c1ccccc1S2 (stereo not drawn) ?
ABCB1 block: -1; MEKK3 PB1 HTS: 76; MEKK2mut PB1 HTS: 16; MEKK2 WT-MEK5: 176*; Efflux pump inh: 0; ABCG2 block: -2; MEKK2wt confirm: 191; MEKK2mut confirm: 64; MEKK3-MEK5 inh: 116

What do the screens show for `CCC1(c2ccc(F)cc2)NC(=O)N(CC(=O)NCc2ccccc2Cl)C1=O` (stereo not drawn)?
MEKK3 PB1 HTS: 105; MEKK2mut PB1 HTS: 2; MEKK2 WT-MEK5: 105; Efflux pump inh: 0

Results for COc1ccc(NC(=O)Nc2cc3oc4ccccc4c3cc2OC)cc1 ?
ABCB1 block: 0; Efflux pump inh: 0; ABCG2 block: -2

Results for Cc1nnc(NCc2n[nH]c(=O)c3ccccc23)c2ccccc12 ?
ABCB1 block: 5; MEKK3 PB1 HTS: 31*[inhibitor]; MEKK2mut PB1 HTS: -6; MEKK2 WT-MEK5: 41*[inhibitor]; Efflux pump inh: 0; ABCG2 block: 27; MEKK2wt confirm: 95; MEKK2mut confirm: -2; MEKK3-MEK5 inh: 93

What do the screens show for `COCCNC(=S)Nc1ccc(N2CCOCC2)c(S(=O)(=O)Nc2ccccc2OC)c1`?
Efflux pump inh: 0

What do the screens show for `CC1=Nc2ccccc2/C1=C/c1nc(-c2ccc(C)s2)oc1O`?
ABCB1 block: 20; Efflux pump inh: 0; ABCG2 block: 22

Results for CCOc1ccccc1N(CC(=O)NCCSc1ccccc1)S(C)(=O)=O ?
ABCB1 block: 0; MEKK3 PB1 HTS: 132*; MEKK2mut PB1 HTS: 1; MEKK2 WT-MEK5: 119; Efflux pump inh: 0; ABCG2 block: 0; MEKK2wt confirm: 103; MEKK2mut confirm: 0; MEKK3-MEK5 inh: 107

How did O=C(O)CCCNC(=O)Cc1ccccc1 do in these assays?
MEKK3 PB1 HTS: 81; MEKK2mut PB1 HTS: -26; MEKK2 WT-MEK5: 90; Efflux pump inh: 0

How did C/C=C(\C)C(=O)NCCN1C2=NC[C@H](Cc3ccccc3)N2C[C@H]1Cc1ccc(O)cc1 do in these assays?
ABCB1 block: 1; MEKK3 PB1 HTS: 108; MEKK2mut PB1 HTS: 36; MEKK2 WT-MEK5: 153*; Efflux pump inh: 0; ABCG2 block: 2; MEKK2wt confirm: 122; MEKK2mut confirm: 10; MEKK3-MEK5 inh: 99

What do the screens show for `COCCNC(=O)C1=NOC(Cn2cc(C#N)c(=O)n(C)c2=O)C1` (stereo not drawn)?
ABCB1 block: 0; MEKK3 PB1 HTS: 145*; MEKK2mut PB1 HTS: 6; MEKK2 WT-MEK5: 129; Efflux pump inh: 0; ABCG2 block: 0; MEKK2wt confirm: 100; MEKK2mut confirm: 4; MEKK3-MEK5 inh: 108

How did NNC(=O)c1oc2ccccc2c1-n1cccc1 do in these assays?
ABCB1 block: 2; MEKK3 PB1 HTS: 143*; MEKK2mut PB1 HTS: 4; MEKK2 WT-MEK5: 121; Efflux pump inh: 0; ABCG2 block: 7; MEKK2wt confirm: 94; MEKK2mut confirm: -6; MEKK3-MEK5 inh: 95

What do the screens show for `Cn1c(NC(=O)COc2ccccc2)cc(=O)n(C)c1=O`?
ABCB1 block: 0; MEKK3 PB1 HTS: 105; MEKK2mut PB1 HTS: 6; MEKK2 WT-MEK5: 106; Efflux pump inh: 0; ABCG2 block: 7

Results for C=CCc1c(NCCO)nc(C)[nH]c1=O ?
ABCB1 block: 0; MEKK3 PB1 HTS: 93; MEKK2mut PB1 HTS: -13; MEKK2 WT-MEK5: 86; Efflux pump inh: 0; ABCG2 block: -2

Results for O=C(COC(=O)CCNS(=O)(=O)c1ccc2c(c1)OCCO2)NC1CCCc2ccccc21 (stereo not drawn) ?
ABCB1 block: 0; MEKK3 PB1 HTS: 124*; MEKK2mut PB1 HTS: 4; MEKK2 WT-MEK5: 115; Efflux pump inh: 0; ABCG2 block: 4; MEKK2wt confirm: 100; MEKK2mut confirm: -2; MEKK3-MEK5 inh: 100

How did COCCSc1nnc(NS(=O)(=O)c2ccc(F)cc2)s1 do in these assays?
ABCB1 block: 1; MEKK3 PB1 HTS: 136*; MEKK2mut PB1 HTS: 0; MEKK2 WT-MEK5: 119; Efflux pump inh: 0; ABCG2 block: 3; MEKK2wt confirm: 105; MEKK2mut confirm: 19; MEKK3-MEK5 inh: 106

How did CC1Cc2ccccc2N1C(=O)CSc1nnc(N)s1 (stereo not drawn) do in these assays?
MEKK3 PB1 HTS: 99; MEKK2mut PB1 HTS: 6; MEKK2 WT-MEK5: 101; Efflux pump inh: 0
